Reference: paper PMC3502708 (Journal of molecular biology, 2012)

B1: N-MORF: entire N-terminal region of MORF (amino acids 1–352), Flag-tag fusion (protein)
chain: MVKLANPLYTEWILEAIQKIKKQKQRPSEERICHAVSTSHGLDKKTVSEQLELSVQDGSVLKVTNKGLASYKDPDNPGRFSSVKPGTFPKSAKGSRGSCNDLRNVDWNKLLRRAIEGLEEPNGSSLKNIEKYLRSQSDLTSTTNNPAFQQRLRLGAKRAVNNGRLLKDGPQYRVNYGSLDGKGAPQYPSAFPSSLPPVSLLPHEKDQPRADPIPICSFCLGTKESNREKKPEELLSCADCGSSGHPSCLKFCPELTTNVKALRWQCIECKTCSACRVQGRNADNMLFCDSCDRGFHMECCDPPLSRMPKGMWICQVCRPKKKGRKLLHEKAAQIKRRYAKPIGRPKNKLKQR
modifications: left off: Flag, end not stated, kept
B2: GFP-N-MORF: GFP-tagged N-MORF (amino acids 1–352) (protein, UniProt Q8WYB5 1-352, looked up, fragment)
chain: B1 chain
modifications: GFP tag
B3: N-MORFΔPHD1/2: N-MORF (amino acids 1–215) in which the PHD1/2 fingers are deleted, Flag-tag fusion (protein)
chain: MVKLANPLYTEWILEAIQKIKKQKQRPSEERICHAVSTSHGLDKKTVSEQLELSVQDGSVLKVTNKGLASYKDPDNPGRFSSVKPGTFPKSAKGSRGSCNDLRNVDWNKLLRRAIEGLEEPNGSSLKNIEKYLRSQSDLTSTTNNPAFQQRLRLGAKRAVNNGRLLKDGPQYRVNYGSLDGKGAPQYPSAFPSSLPPVSLLPHEKDQPRADPIPI
modifications: left off: Flag, end not stated, kept
B4: GFP-N-MORFΔPHD1/2: GFP-tagged N-MORFΔPHD1/2 (amino acids 1–215) (protein, UniProt Q8WYB5 1-215, looked up, fragment)
chain: B3 chain
modifications: GFP tag

Columns and labels:
[1] = system: endogenous H3K14ac / histone H3 in HEK293 cells; assay type: cell-based; conditions: anti-Flag IP, anti-H3K14ac immunoblot
How it was run: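 HEK293 cells were seeded at 300,000 per 6 cm dish and lipofection-transfected with Flag-tagged MORF N-terminal constructs (aa 1–352, or aa 1–215 lacking PHD1/2). After about 48 h, cells were lysed in buffer with 150 mM KCl and immunoprecipitated on anti-Flag M2 agarose. Beads were washed extensively and eluted in 50 mM phosphoric acid. Blots were probed with anti-Flag, anti-H3K14ac and anti-H3. Where indicated, TSA (3 μM) was added to the medium 6 h before harvest.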

[2] = system: HEK293 cells; experiment: Live green fluorescence microscopy of GFP-MORF constructs; assay type: cell-based; conditions: 18 h post-transfection

Row | Molecule | Co-immunoprecipitation of endogenous H3K14ac [1] | Subcellular localization of GFP-MORF construct [2]
1 | B1 | co-immunoprecipitated endogenous H3K14ac | 
2 | B2 |  | clearly associated with chromatin forming nuclear speckles
3 | B3 | unable to pull down acetylated histone H3 | 
4 | B4 |  | evenly dispersed in the nucleus
